In ChEMBL document CHEMBL4414644, “A New Approach of Mitigating CYP3A4 Induction Led to the Discovery of Potent Hepatitis B Virus (HBV) Capsid Inhibitor with Optimal ADMET Profiles” (J Med Chem, 2019):
Activity calls are given as the source filed them.

Experiments:
[1] = Cytotoxicity in human HepDE19 cells assessed as reduction in cell viability incubated for 5 days by CCK8 assay; assay type: cell-based
Summary of the method: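 HepDE19 cells were grown in DMEM-F12 with 10% FBS, penicillin/streptomycin and 0.5 mg/mL G418, then seeded at 5 × 10^3 cells/well. Compound exposure lasted 5 days. Viability was read with CCK-8 after 2 h at 37 °C, measuring OD450 and OD630. CC50 was the concentration killing 50% of cells; duplicate runs.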

[2] = Induction of CYP3A4 gene expression in cryopreserved human hepatocytes assessed as increase in CYP3A4 mRNA level at 10 uM incubated for 24 hrs by qRT-PCR analysis relative to rifampicin; assay type: ADME, cell-based
Summary of the method: (§1)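 Cryopreserved hepatocytes from one human donor were seeded at 1 × 10^6 cells/mL and cultured 24 h in serum-free Williams E. Compounds at 0.1, 1.0 and 10 µM (0.1% DMSO) were added in triplicate for 24 h, with vehicle wells as negative controls. Positive controls were omeprazole for CYP1A2, phenobarbital for CYP2B6 and rifampicin for CYP3A4. mRNA was measured by TaqMan qRT-PCR normalised to PPIA (2^-ΔΔCT) and expressed as % of the positive control.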

[3] = Induction of CYP3A4 gene expression in cryopreserved human hepatocytes assessed as increase in CYP3A4 mRNA level at 0.1 uM incubated for 24 hrs by qRT-PCR analysis relative to rifampicin; assay type: ADME, cell-based; summary of the method: as §1
[4] = Induction of CYP3A4 gene expression in cryopreserved human hepatocytes assessed as increase in CYP3A4 mRNA level at 1 uM incubated for 24 hrs by qRT-PCR analysis relative to rifampicin; assay type: ADME, cell-based; summary of the method: as §1
[5] = Induction of CYP1A2 gene expression in cryopreserved human hepatocytes assessed as increase in CYP1A2 mRNA level at 0.1 uM incubated for 24 hrs by qRT-PCR analysis relative to omeprazole; assay type: ADME, cell-based; summary of the method: as §1
[6] = Induction of CYP1A2 gene expression in cryopreserved human hepatocytes assessed as increase in CYP1A2 mRNA level at 1 uM incubated for 24 hrs by qRT-PCR analysis relative to omeprazole; assay type: ADME, cell-based; summary of the method: as §1
[7] = Induction of CYP1A2 gene expression in cryopreserved human hepatocytes assessed as increase in CYP1A2 mRNA level at 10 uM incubated for 24 hrs by qRT-PCR analysis relative to omeprazole; assay type: ADME, cell-based; summary of the method: as §1
[8] = Apparent partition coefficient, logD of the compound at pH 7.4; assay type: physicochemical; conditions: octanol/water
[9] = Ionization constant (acid), pKa of the compound; assay type: physicochemical
[10] = Ionization constant (base), pKa of the compound; assay type: physicochemical
[11] = Solubility in pH 6.5 phosphate buffer stirred for 1 hr and shaken for 2 hrs by HPLC-UV based LYSA solubility assay; assay type: physicochemical
Summary of the method: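 Duplicate samples from 10 mM DMSO stock were dried, taken up in 0.05 M phosphate pH 6.5, stirred 1 h, shaken 2 h and left overnight. They were then filtered and the filtrate plus a 1/10 dilution analysed by HPLC-UV. Quantification used a four-point calibration; results in µg/mL.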

[12] = Permeability at 150 uM by PAMPA; assay type: ADME; conditions: read-out: permeability
Summary of the method: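 PAMPA: DMSO stock was diluted to 150 µM (<2% DMSO) in donor buffer of 0.05 M MOPSO pH 6.5 with 0.5% glycocholic acid. The acceptor was 0.05 M MOPSO pH 6.5. The membrane was 10% egg lecithin with 0.5% cholesterol in dodecane. Donor and acceptor concentrations were read at start and at ~18 h; results in 10^-6 cm/s.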

[13] = Unbound fraction in human plasma at 1000 nM incubated for 5 hrs by LC-MS/MS analysis detection based equilibrium dialysis assay; assay type: ADME, cell-free
Summary of the method: (§2)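 Equilibrium dialysis of pooled plasma against Soerensen buffer pH 7.4 used a 12–14 kDa cutoff membrane. Compounds were run in cassettes of 2–5 at 1000 nM total, with diazepam as the membrane-integrity control. Dialysis ran 5 h at 37 °C under 5% CO2, followed by LC–MS/MS of both compartments. Unbound fraction is the average of 3 tests.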

[14] = Unbound fraction in mouse plasma at 1000 nM incubated for 5 hrs by LC-MS/MS analysis detection based equilibrium dialysis assay; assay type: ADME, cell-free; summary of the method: as §2
[15] = Half life in BALB/c mouse at 1 mg/kg, iv by LC-MS/MS analysis; assay type: ADME, organism-based; conditions: in vivo
Summary of the method: (§3)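 Female BALB/c mice (16–22 g; 12 animals) got a single IV dose of 1 mg/kg in 5% DMSO/40% PEG400/55% saline. Blood was taken into EDTA-K2 and spun at 2000 g for 5 min at 4 °C. Plasma was stored at -80 °C and quantified by LC–MS/MS. Parameters came from non-compartmental analysis, with BLQ values omitted.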

[16] = Volume of distribution at steady state in BALB/c mouse at 1 mg/kg, iv by LC-MS/MS analysis; assay type: ADME, organism-based; conditions: in vivo, read-out: Vdss; summary of the method: as §3
[17] = Plasma clearance in BALB/c mouse at 1 mg/kg, iv by LC-MS/MS analysis; assay type: ADME, organism-based; summary of the method: as §3
[18] = Cmax in BALB/c mouse at 3 mg/kg, po by LC-MS/MS analysis; assay type: ADME, organism-based; set-up: dose 3 mg/kg, route oral; conditions: in vivo
Summary of the method: (§4)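 Female BALB/c mice (16–22 g; 21 animals) got a single oral dose of 3 mg/kg in 2% Klucel, Tween 80, 0.1% parabens in water. EDTA-K2 plasma was taken at each time point. Livers were harvested right after blood sampling, rinsed in cold saline, weighed and snap-frozen. Both matrices were quantified by LC–MS/MS and analysed non-compartmentally, omitting BLQs.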

[19] = AUC (0 to infinity) in BALB/c mouse at 1 mg/kg, iv by LC-MS/MS analysis; assay type: ADME, organism-based; set-up: dose 1 mg/kg, route intravenous, time infinity; conditions: in vivo; summary of the method: as §3
[20] = AUC (0 to infinity) in BALB/c mouse plasma at 3 mg/kg, po by LC-MS/MS analysis; assay type: ADME, organism-based; set-up: dose 3 mg/kg, route oral, time infinity; summary of the method: as §4
[21] = Oral bioavailability in BALB/c mouse at 3 mg/kg by LC-MS/MS analysis; assay type: ADME, organism-based; conditions: in vivo; summary of the method: as §4
[22] = AUC (0 to infinity) in BALB/c mouse liver at 3 mg/kg, po by LC-MS/MS analysis; assay type: ADME, organism-based; set-up: dose 3 mg/kg, route oral, time infinity; summary of the method: as §4
[23] = Drug metabolism in cryopreserved human hepatocytes assessed as glucuronide conjugation of carboxylic acid group at 1 uM incubated up to 120 mins by LC-MS/MS analysis; assay type: ADME, cell-based, Hepatocyte; conditions: 2 h
Hepatitis B virus [24] = assay: Antiviral activity against HBV infected in BALB/c mouse hydrodynamic injection model hydrodynamically injected with replication-competent HBV DNA plasmid assessed as reduction in HBV DNA level in liver at 3 mg/kg, po BID for 5 days by RT-qPCR analysis; assay type: functional, organism-based
Summary of the method: (§5)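 Used female BALB/c mice aged 6–8 weeks carrying an HBV genotype D genome delivered by tail-vein hydrodynamic plasmid injection. Animals received vehicle or drug orally at the stated frequency for 5 days. Plasma and liver were sampled at set time points, and HBV DNA was quantified by real-time qPCR. Error bars are SEM.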

Hepatitis B virus [25] = assay: Antiviral activity against HBV infected in BALB/c mouse hydrodynamic injection model hydrodynamically injected with replication-competent HBV DNA plasmid assessed as reduction in HBV DNA level in liver at 12 mg/kg, po BID for 5 days by RT-qPCR analysis; assay type: functional, organism-based; summary of the method: as §5
Hepatitis B virus [26] = assay: Antiviral activity against HBV infected in BALB/c mouse hydrodynamic injection model hydrodynamically injected with replication-competent HBV DNA plasmid assessed as reduction in HBV DNA level in plasma at 3 mg/kg, po BID for 5 days by RT-qPCR analysis; assay type: functional, organism-based; summary of the method: as §5
Hepatitis B virus [27] = assay: Antiviral activity against HBV infected in BALB/c mouse hydrodynamic injection model hydrodynamically injected with replication-competent HBV DNA plasmid assessed as reduction in HBV DNA level in plasma at 12 mg/kg, po BID for 5 days by RT-qPCR analysis; assay type: functional, organism-based; summary of the method: as §5
[28] = molecular target: Voltage-gated inwardly rectifying potassium channel KCNH2 (Homo sapiens, UniProt Q12809); assay: Inhibition of human ERG
Voltage-gated inwardly rectifying potassium channel KCNH2, sequence (Q12809 whole entry): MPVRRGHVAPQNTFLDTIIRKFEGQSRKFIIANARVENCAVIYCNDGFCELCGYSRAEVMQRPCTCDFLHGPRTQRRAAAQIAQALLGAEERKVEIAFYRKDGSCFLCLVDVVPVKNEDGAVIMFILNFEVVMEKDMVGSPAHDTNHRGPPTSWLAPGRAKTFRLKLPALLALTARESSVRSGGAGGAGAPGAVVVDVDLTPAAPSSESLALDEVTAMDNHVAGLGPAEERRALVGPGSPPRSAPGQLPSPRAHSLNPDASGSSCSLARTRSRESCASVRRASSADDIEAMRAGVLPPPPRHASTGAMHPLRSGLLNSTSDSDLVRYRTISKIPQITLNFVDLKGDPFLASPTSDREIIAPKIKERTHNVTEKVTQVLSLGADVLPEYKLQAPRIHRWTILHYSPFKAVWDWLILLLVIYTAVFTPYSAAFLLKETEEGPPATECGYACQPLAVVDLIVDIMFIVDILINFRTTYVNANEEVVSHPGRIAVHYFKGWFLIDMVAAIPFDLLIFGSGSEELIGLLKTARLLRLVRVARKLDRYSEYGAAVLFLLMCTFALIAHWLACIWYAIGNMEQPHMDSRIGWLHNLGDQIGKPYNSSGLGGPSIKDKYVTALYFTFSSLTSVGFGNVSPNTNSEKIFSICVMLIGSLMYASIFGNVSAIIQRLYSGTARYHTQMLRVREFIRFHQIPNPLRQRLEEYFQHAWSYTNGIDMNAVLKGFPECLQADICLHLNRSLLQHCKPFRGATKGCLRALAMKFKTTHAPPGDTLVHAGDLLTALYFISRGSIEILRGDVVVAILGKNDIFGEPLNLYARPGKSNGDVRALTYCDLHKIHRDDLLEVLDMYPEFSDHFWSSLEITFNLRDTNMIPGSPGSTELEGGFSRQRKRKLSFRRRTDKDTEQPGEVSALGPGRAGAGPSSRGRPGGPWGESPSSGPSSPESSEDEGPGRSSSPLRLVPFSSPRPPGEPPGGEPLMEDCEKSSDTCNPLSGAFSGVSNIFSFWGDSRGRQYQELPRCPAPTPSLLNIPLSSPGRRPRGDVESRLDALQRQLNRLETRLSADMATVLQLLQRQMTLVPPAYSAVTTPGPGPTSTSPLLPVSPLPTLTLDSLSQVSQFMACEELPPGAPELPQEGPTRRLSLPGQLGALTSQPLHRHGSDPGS

[29] = Toxicity in rat by 5-day mini-tox study; conditions: in vivo, 120 h
in vivo = conditions: BALB/c, mouse, liver/plasma, po, 3 mg/kg
[30] = Induction of CYP2B6 gene expression in cryopreserved human hepatocytes assessed as increase in CYP2B6 mRNA level at 1 uM incubated for 24 hrs by qRT-PCR analysis relative to phenobarbital
[31] = Induction of CYP2B6 gene expression in cryopreserved human hepatocytes assessed as increase in CYP2B6 mRNA level at 10 uM incubated for 24 hrs by qRT-PCR analysis relative to phenobarbital
[32] = Induction of CYP2B6 gene expression in cryopreserved human hepatocytes assessed as increase in CYP2B6 mRNA level at 0.1 uM incubated for 24 hrs by qRT-PCR analysis relative to phenobarbital

`COC(=O)C1=C(CN2CCOC[C@H]2C(=O)O)NC(c2nccs2)=N[C@H]1c1ccc(Br)c(F)c1` gave a CC50 at 120 h [1] of 76 µM and an Activity [2] of 26%.

`COC(=O)C1=C(CN2CCOC[C@H]2C(=O)O)NC(c2nccs2)=N[C@H]1c1ccc(C)c(F)c1` showed a CC50 at 120 h [1] of over 100 µM.

Work on `CCOC(=O)C1=C(CN2CCOC[C@H]2C(=O)O)NC(c2nccs2)=N[C@H]1c1ccc(F)c(F)c1F` yielded a CC50 at 120 h [1] of 49 µM and an Activity [2] of 105%.

`COC(=O)C1=C(CN2CCOC[C@H]2C(=O)O)NC(c2nccs2)=N[C@H]1c1ccc(F)c(F)c1` gave a CC50 at 120 h [1] of over 100 µM and an Activity [2] of 36%.

With `COC(=O)C1=C(CN2CC(F)(F)C[C@H]2C(=O)O)NC(c2nccs2)=N[C@H]1c1ccc(F)c(F)c1` the CC50 at 120 h [1] was 56 µM and the Activity [2] was 52%.

`COC(=O)C1=C(CN2CCOC[C@H]2C(=O)O)NC(c2nccs2)=N[C@H]1c1ccc(Cl)c(F)c1` gave a CC50 at 120 h [1] of over 100 µM, an Activity [2] of 25% and an Activity [3] of 2%. It also gave an Activity [4] of 7.5%, an Activity [5] of 1% and an Activity [6] of 0.9%. For the same compound, the Activity [7] was 1.7%, the logD [8] was 0.38 and the pKa [9] was 1.8. For the same compound, the pKa [10] was 5.9, the solubility [11] was over 631 µg/mL and the Papp at 150 µM [12] was 2.4 ×10⁻⁶ cm/s. It also gave a fraction unbound at 5 h, 1 µM [13] of 0.031, a fraction unbound at 5 h, 1 µM [14] of 0.04 and a half-life [15] of 2.3 h. For the same compound, the Vd [16] was 2.7 L/kg, the clearance [17] was 40.9 mL/min/kg and the Cmax [18] was 254 ng/mL. It also gave an AUC(0-inf) [19] of 408 ng·h/mL, an AUC(0-inf) [20] of 527 ng·h/mL and a bioavailability [21] of 43.1%. The AUC(0-inf) [22] was 20000 ng·h/mL, the Drug metabolism [23] was “Metabolite_Detected” and the Activity (Hepatitis B virus [24]) was “Active”. For the same compound, the Activity (Hepatitis B virus [25]) was “Active”, the Activity (Hepatitis B virus [26]) was “Active” and the Activity (Hepatitis B virus [27]) was “Active”. The “inhibition (INH)” value [28] was “Not Active”, the Activity [29] was “Non-Toxic” and the Kp (in vivo) was 38. The Activity [30] was 1.5%, the Activity [31] was 1.4% and the Activity [32] was 1.3%.

`CCOC(=O)C1=C(CN2CCOC[C@H]2C(=O)O)NC(c2nccs2)=N[C@H]1c1ccc(Cl)c(F)c1` gave a CC50 at 120 h [1] of 24 µM.

`CCOC(=O)C1=C(CN2CCOC[C@H]2C(=O)O)NC(c2nccs2)=N[C@H]1c1ccc(F)c(F)c1` showed a CC50 at 120 h [1] of over 100 µM and an Activity [2] of 41%.

With `CCOC(=O)C1=C(CN2CCOC[C@H]2C(=O)O)NC(c2nccs2)=N[C@H]1c1ccc(C)c(F)c1` the CC50 at 120 h [1] was 85 µM and the Activity [2] was 40%.

`CCOC(=O)C1=C(CN2CCOC[C@H]2C(=O)O)NC(c2nccs2)=N[C@H]1c1ccc(F)cc1` showed a CC50 at 120 h [1] of 62 µM and an Activity [2] of 85%.
